Test results from ChEMBL document CHEMBL3400098, “Aza follow-ups to BI 207524, a thumb pocket 1 HCV NS5B polymerase inhibitor. Part 1: Mitigating the genotoxic liability of an aniline metabolite” (Bioorg Med Chem Lett, 2015).
One block for each compound: values may come before it.

What was measured:
Hepatitis C virus [1] = assay: Antiviral activity against Hepatitis C virus genotype 1a infected in human Huh cells assessed as inhibition of viral replication by RT-PCR-based replicon assay; assay type: functional, cell-based, Hepacivirus hominis; settings: subtype 1a
Method in brief: (§1)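 HCV replicon EC50 determined in duplicate, using either a GT1b luciferase reporter read-out or RT-PCR quantification of replicon RNA.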

[2] = Permeability from apical to basolateral side of human Caco2 cells; assay type: ADME, cell-based; settings: Caco-2, read-out: permeability
Method in brief: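 Caco-2 permeability measured in the apical-to-basolateral direction, reported in cm/s.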

[3] = Half life in rat liver microsomes at 2 uM; assay type: ADME
Method in brief: (§2)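 Stability in liver microsomes with 2 µM initial compound concentration; half-life recorded.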

[4] = Ratio of drug up take in liver to plasma of rat at 4 mg/kg, po as cassette dosing measured at 2 hrs post dose; assay type: ADME, organism-based; parameters: dose 4 mg/kg, route oral
Method in brief: (§3)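 Cassette dosing: a mixture of 4 compounds, each at 4 mg/kg, given orally to 2 fasted rats in 0.5% methylcellulose, 0.3% Tween-80 and 1% NMP. Plasma sampled at 1 and 2 h. Liver/plasma ratio determined at 2 h.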

[5] = Inhibition of Hepatitis C virus genotype 1b C-terminal truncated NS5B RNA dependent RNA polymerase delta21 expressed in Escherichia coli by scintillation proximity assay; parameters: species or system Hepatitis C virus subtype 1b
Method in brief: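 Biochemical polymerase inhibition using a C-terminally truncated GT1b NS5BΔ21 construct. Values are the mean of duplicate measurements (n ≥ 2).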

[6] = Half life in human liver microsomes at 2 uM; assay type: ADME; method in brief: as §2
[7] = Cytotoxicity against human HuH7 cells assessed as reduction in cell viability by MTT assay; assay type: cell-based; settings: Huh-7 cells, read-out: TC50 (the source's name)
Method in brief: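 Cytotoxicity (TC50) measured by MTT read-out in the Huh-7 cell line.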

Hepatitis C virus [8] = assay: Antiviral activity against Hepatitis C virus genotype 1b infected in human Huh cells assessed as inhibition of viral replication by luciferase reporter assay; assay type: functional, cell-based, Hepacivirus hominis; method in brief: as §1
[9] = Plasma concentration in rat at 4 mg/kg, po as cassette dosing measured at 1 hr post dose; assay type: ADME, organism-based; parameters: dose 4 mg/kg, route oral; method in brief: as §3
[10] = Plasma concentration in rat at 4 mg/kg, po as cassette dosing measured at 2 hrs post dose; assay type: ADME, organism-based; parameters: dose 4 mg/kg, route oral; method in brief: as §3
[11] = Lipophilicity, log D of the compound at pH 7.4; assay type: physicochemical; settings: buffer
Salmonella typhimurium [12] = assay: Mutagenic activity in Salmonella typhimurium at 315 to 5000 ug/plate by Ames test in presence of S9 fraction; assay type: toxicity, organism-based; settings: salmonella enterica subsp. enterica serovar typhimurium
Method in brief: (§4)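 Ames test on the free carboxylic acid forms using multiple strains and strain TA100 of Salmonella typhimurium, at 315–5000 µg per plate, run with and without S9 metabolic activation.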

Salmonella typhimurium [13] = assay: Mutagenic activity in Salmonella typhimurium at 315 to 5000 ug/plate by Ames test in absence of S9 fraction; assay type: toxicity, organism-based; settings: salmonella enterica subsp. enterica serovar typhimurium; method in brief: as §4
[14] = Cmax in rat at 5 mg/kg, po and 2 mg/kg, iv; assay type: ADME, organism-based; settings: in vivo
Method in brief: (§5)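 Animals fasted overnight. Oral dose given as a suspension in 0.5% methylcellulose, 0.3% Tween-80 and 1% NMP. IV bolus of 2 mg/kg given in 70% PEG-400:30% water. N = 3 per dose and per route. Plasma kept on ice, spun at 4 °C and stored at about −20 °C. Calibration standards prepared in blank plasma, LOQ 7 ng/mL. Non-compartmental analysis.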

[15] = Permeability coefficient, Kp for ratio of drug uptake in liver to plasma in rat; assay type: ADME
[16] = AUC in dog at 5 mg/kg, po and 2 mg/kg, iv; assay type: ADME, organism-based, Canis lupus familiaris; settings: plasma; method in brief: as §5
[17] = Bioavailability in rat at 5 mg/kg, po and 2 mg/kg, iv; assay type: ADME, organism-based; settings: in vivo; method in brief: as §5
Hepatitis C virus [18] = assay: Antiviral activity against Hepatitis C virus genotype 1b infected in human Huh cells assessed as inhibition of viral replication by RT-PCR-based replicon assay; assay type: functional, cell-based, Hepacivirus hominis; method in brief: as §1
[19] = Cmax in rat at 5 mg/kg, po; assay type: ADME, organism-based; parameters: dose 5 mg/kg, route oral; settings: in vivo
Method in brief: (§6)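 Rats fasted overnight, then given a single compound orally at 5 mg/kg in 0.5% methylcellulose, 0.3% Tween-80 and 1% NMP. Plasma Cmax measured. Liver/plasma concentration ratio taken at 8 h for single-compound dosing.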

[20] = Clearance in dog at 2 mg/kg, iv; assay type: ADME, organism-based, Canis lupus familiaris; parameters: dose 2 mg/kg, route intravenous; settings: in vivo; method in brief: as §5
[21] = Half life in dog at 5 mg/kg, po and 2 mg/kg, iv; assay type: ADME, organism-based, Canis lupus familiaris; settings: in vivo; method in brief: as §5
[22] = Volume of distribution at steady state in rat at 5 mg/kg, po and 2 mg/kg, iv; assay type: ADME, organism-based; settings: in vivo, read-out: Vdss; method in brief: as §5
[23] = Volume of distribution at steady state in dog at 5 mg/kg, po and 2 mg/kg, iv; assay type: ADME, organism-based, Canis lupus familiaris; settings: in vivo, read-out: Vdss; method in brief: as §5
[24] = AUC in rat at 5 mg/kg, po and 2 mg/kg, iv; assay type: ADME, organism-based; settings: plasma; method in brief: as §5
[25] = Cmax in dog at 5 mg/kg, po and 2 mg/kg, iv; assay type: ADME, organism-based, Canis lupus familiaris; settings: in vivo; method in brief: as §5
Macaca mulatta [26] = assay: Half life in rhesus monkey at 5 mg/kg, po and 2 mg/kg, iv; settings: in vivo
[27] = Bioavailability in dog at 5 mg/kg, po and 2 mg/kg, iv; assay type: ADME, organism-based, Canis lupus familiaris; settings: in vivo; method in brief: as §5
Macaca mulatta [28] = assay: Cmax in rhesus monkey at 5 mg/kg, po and 2 mg/kg, iv; settings: in vivo
[29] = Half life in rhesus monkey liver microsomes at 2 uM
[30] = Half life in rat at 5 mg/kg, po and 2 mg/kg, iv; assay type: ADME, organism-based; settings: in vivo; method in brief: as §5
Macaca mulatta [31] = assay: Volume of distribution at steady state in rhesus monkey at 5 mg/kg, po and 2 mg/kg, iv; settings: in vivo, read-out: Vdss
Macaca mulatta [32] = assay: Bioavailability in rhesus monkey at 5 mg/kg, po and 2 mg/kg, iv; settings: in vivo
[33] = Clearance in rat at 2 mg/kg, iv; assay type: ADME, organism-based; parameters: dose 2 mg/kg, route intravenous; settings: in vivo; method in brief: as §5
[34] = Ratio of drug up take in liver to plasma of rat at 5 mg/kg, po measured at 8 hrs post dose; assay type: ADME, organism-based; parameters: dose 5 mg/kg, route oral; method in brief: as §6
[35] = Clearance in rhesus monkey at 2 mg/kg, iv; settings: in vivo
[36] = Half life in dog liver microsomes at 2 uM; assay type: ADME, Canis lupus familiaris; method in brief: as §2
Macaca mulatta [37] = assay: AUC in rhesus monkey at 5 mg/kg, po and 2 mg/kg, iv; settings: plasma

- EC50 (Hepatitis C virus [1]): 34 nM
- Papp A→B [2]: 13 ×10⁻⁶ cm/s
- half-life at 2 µM [3]: > 5 h
- Kp at 2 h [4]: 5
- IC50 [5]: 100 nM
- half-life at 2 µM [6]: 2.43 h
- EC50 (Hepatitis C virus [8]): 20 nM
- concentration at 1 h [9]: 2.1 µM
- concentration at 2 h [10]: 0.9 µM
Structure (SMILES): CCOc1nc(NC(=O)C2(NC(=O)c3ccc4c(C5CCCC5)c(-c5ncc(Cl)cn5)n(C)c4c3)CCC2)cnc1/C=C/C(=O)O
- CC50 [7]: > 10000 nM

- Papp A→B [2]: 1.6 ×10⁻⁶ cm/s
- half-life at 2 µM [3]: 3.78 h
- IC50 [5]: 80 nM
- half-life at 2 µM [6]: 2.27 h
- EC50 (Hepatitis C virus [8]): 360 nM
- logD [11]: 3.4
Structure (SMILES): CCOc1cc(NC(=O)C2(NC(=O)c3ccc4c(C5CCCC5)c(-c5ncc(Cl)cn5)n(C)c4c3)CCC2)nnc1/C=C/C(=O)O
- CC50 [7]: > 10000 nM

Structure (SMILES): CCOc1nc(N)cnc1/C=C/C(=O)O
- Activity (Salmonella typhimurium [12]): Non-toxic
- Activity (Salmonella typhimurium [13]): Non-toxic

- Cmax [14]: 5.8 µM
- Kp [15]: 2.6
- AUC [16]: 56 µM·h
- EC50 (Hepatitis C virus [1]): 27 nM
- bioavailability [17]: 42%
- EC50 (Hepatitis C virus [18]): 14 nM
- Cmax [19]: 5.9 µM
- clearance [20]: 0.9 mL/min/kg
- half-life at 2 µM [3]: 1.85 h
- half-life [21]: 6.1 h
- Vd [22]: 0.28 L/kg
- Vd [23]: 0.28 L/kg
- IC50 [5]: 85 nM
- AUC [24]: 17 µM·h
- Cmax [25]: 10 µM
- half-life (Macaca mulatta [26]): 2 h
- bioavailability [27]: 40%
- Cmax (Macaca mulatta [28]): 2.6 µM
- half-life at 2 µM [29]: 0.533 h
- half-life [30]: 1.5 h
- Vd (Macaca mulatta [31]): 0.06 L/kg
- EC50 (Hepatitis C virus [8]): 15 nM
- logD [11]: > 5.9
- bioavailability (Macaca mulatta [32]): 11%
- clearance [33]: 3.1 mL/min/kg
- Kp at 8 h [34]: 2
- clearance [35]: 1.5 mL/min/kg
- half-life at 2 µM [36]: 3.65 h
- AUC (Macaca mulatta [37]): 8.9 µM·h
Structure (SMILES): CCOc1nc(NC(=O)C2(NC(=O)c3ccc4c(C5CCCC5)c(-c5ncc(Cl)cn5)n(C)c4c3)CCC2)ccc1/C=C/C(=O)O
- CC50 [7]: 56000 nM

Structure (SMILES): CCOc1nc(N)ccc1/C=C/C(=O)O
- Activity (Salmonella typhimurium [12]): Non-toxic
- Activity (Salmonella typhimurium [13]): Non-toxic
